Source: PubChem BioAssay (Broad Institute)
Most compounds without a hit are left out; they make up all but 1.3% or so of the library.
PDI turbidity: blocks human protein disulfide isomerase activity; inhibition, % at 10 µM; P07237; 0.052% of 350,000 active; PDI insulin aggregation turbidity, A650, 90 min;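 active = mean inhibition across replicates of 30% or more, whatever share of single replicates reach that level; inconclusive = mean inhibition below 30% while every single replicate reaches 30%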
ERp5 block: ERp5 (human) disulfide isomerase inhibition; Q15084; ERp5 insulin aggregation, absorbance 650 nm, 90 min; inhibition, % at 9.99 µM; 0.05% of 350,000 active; AID 651711;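 active = mean replicate inhibition above about 25%, with every replicate also reaching it, limit read from the data, passing the limit was not always enough; inconclusive = only one of those two criteria met; inactive = neither criterion met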
Target sequence (Q15084 whole entry, looked up): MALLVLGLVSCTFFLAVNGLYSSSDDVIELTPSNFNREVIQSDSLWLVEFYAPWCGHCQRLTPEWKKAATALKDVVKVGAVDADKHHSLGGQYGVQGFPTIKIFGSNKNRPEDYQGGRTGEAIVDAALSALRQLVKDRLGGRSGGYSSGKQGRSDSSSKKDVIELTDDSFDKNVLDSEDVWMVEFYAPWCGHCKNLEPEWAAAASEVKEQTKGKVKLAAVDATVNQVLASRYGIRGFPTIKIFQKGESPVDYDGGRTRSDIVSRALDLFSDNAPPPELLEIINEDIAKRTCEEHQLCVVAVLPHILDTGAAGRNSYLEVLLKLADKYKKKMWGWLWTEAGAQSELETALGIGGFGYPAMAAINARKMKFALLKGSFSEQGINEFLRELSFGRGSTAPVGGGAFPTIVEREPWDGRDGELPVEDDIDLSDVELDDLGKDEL
SIRT5 block: sirtuin-5 (human) deacylase inhibition; Q9NXA8; Purified SirT5, succinyl-peptide AMC, trypsin-coupled fluorescence; inhibition, % at 15 µM; 1.1% of 330,000 active; in the data active = inhibition above about 15%; inconclusive = no clear call, values can overlap the other calls
FN deposit inh: fibronectin deposition inhibition | AH1F fibroblasts, Alexa488-fibronectin deposition fluorescence, overnight | inhibition, % at 12.6 µM | 0.086% of 350,000 active;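 active = mean inhibition across replicates of 30% or more, regardless of how many single replicates reach that level; inconclusive = mean under 30% yet at least half of replicates reach 30%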;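 note: positive control wells lacked labelled fibronectin entirely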
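test system = AH1F fibroblasts assembling fluorescent fibronectin matrix | quantity = 10000 AH1F cells per well | buffer or medium = DMEM plus 2% serum, read in PBS | doses = single dose, pinned | incubation = 1 h cell attachment, overnight exposure to compound and label | detection = fluorescence at 485 nm excitation, 525 nm emission | read-out basis = inhibition from reduced deposited-fibronectin fluorescence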
MLL AF4-AF9 inh: blocks AF4 peptide binding to human AF9; AlphaScreen, biotin-AF4 peptide binding to FLAG-AF9; inhibition, % at 10 µM; 0.47% of 350,000 active;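 active = every replicate reaching a set inhibition limit, whatever the replicate mean, cut at about 25% in these data; inconclusive = mean inhibition reaches that limit but some replicates miss it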;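 note: 0% = plate neutral control median and 100% = total signal loss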
Alpha interfer: interferes with the AlphaScreen assay signal. 45% of 530 active. AlphaScreen interference counter-screen, signal luminescence. shares compounds with MLL AF4-AF9 inh. AC50, µM (series often up to 12 µM), inactives show at the highest dose activity change, negative = inhibition; cut-off not given, nearly all actives have AC50 up to about 14 µM
The depositor's hits bear a star; ? = inconclusive; . = no result given; ! = repeats disagree.

SMILES	PDI turbidity	ERp5 block	SIRT5 block	FN deposit inh	MLL AF4-AF9 inh	Alpha interfer
N=C(N)c1ccc(/C=C/c2ccc(C(=N)N)cc2O)cc1	-2.0	0.4	-2.9	-3.9	60.6*	-29.2%
CCc1ccc(OCC(O)CN2CCC(CN3C(=O)c4cccc5cccc(c45)C3=O)CC2)cc1 (stereo unspecified)	2.6	.	.	-5.2	.	.
O=C(c1ccc(-c2cc(O)c3ncccc3c2)cc1)N1CCNCC1	5.9	-8.0	-1.1	-14.7	91.9*	3.93µM*
Cc1ccc(Nc2nc(C(=O)NCc3ccco3)cs2)cc1	-0.3	.	.	1.0	.	.
CCOc1ccc(NCc2cccn2-c2nnc(N3CCC(C(=O)NCCCN4CCCCC4CC)CC3)s2)cc1 (stereo unspecified)	-3.1	-9.0	-2.1	-2.3	38.2*	10.5µM*
Cc1ccc(NC(=O)COC(=O)c2cc(Cl)ccc2[N+](=O)[O-])cc1	-4.4	5.0	1.6	3.9	0.9	.
S=C(NN=C(c1ccccc1)c1ccccn1)N(Cc1ccccn1)Cc1ccccn1	-13.5	-1.0	-3.2	3.5	53.2*	7.98µM*
Cc1cc(C)c2sc(N(CCCN(C)C)C(=O)c3ccc(S(=O)(=O)N4CCCc5ccccc54)cc3)nc2c1	6.8	14.5	-0.9	.	56.0*	-17.5%
Oc1ccccc1C=NCCCCCCN=Cc1ccccc1O	-5.1	-2.2	1.1	-11.9	39.1*	-13.0%
C[C@@H]1CN([C@H](C)CO)C(=O)Cc2cc(N(C)C)ccc2O[C@H]1CN(C)Cc1ccc(Oc2ccccc2)cc1	.	6.5	2.8	.	43.2*	-39.5%
CCN(CCCNc1cc2c(c(N)c1S(=O)(=O)O)C(=O)c1ccccc1C2=O)c1ccccc1	-4.6	5.5	.	-14.8	61.3*	7.64µM*
CC1CCN(CC(=O)Nc2ccc(N3CCCCCC3)cc2)CC1	-1.4	-6.4	0.7	.	52.9*	11.5µM*
C[C@H]1CN([C@@H](C)CO)C(=O)Cc2cc(NC(=O)Nc3ccc4c(c3)OCO4)ccc2O[C@H]1CN(C)CC1CCCCC1	.	-2.6	10.2	.	17.1	.
CCOC(=O)C1(CCOc2ccccc2)CCN(Cc2ccc(O)cc2)CC1	11.9	3.2	1.5	11.8	1.6	.
CCOC(=O)c1cnc2ccc(C(=O)OC)cc2c1Nc1ccc(C(=O)O)cc1	-4.7	2.0	1.4	4.6	2.1	.
CN(C)c1cc2c3ccccc3n(C)c2cc1N	0.9	7.7	.	-9.1	27.7*	-23.0%
Cc1c(C(=O)NCC(c2ccco2)N(C)C)oc2c(Cl)cccc12 (stereo unspecified)	-4.1	-3.7	-1.5	-6.1	?	-22.4%
CC(=NNC(=S)N1CCN(C2CCCCCC2)CC1)c1ccccn1	2.2	-0.4	-3.1	-1.4	45.6*	1.18µM*
COc1ccccc1NC(=O)CCS(=O)(=O)c1ccccc1	6.2	4.2	.	3.3	-1.8	.
Cc1ccc(C(C)n2cc(C(=O)NCc3ccncc3)nn2)cc1 (stereo unspecified)	2.8	.	.	.	.	.
Cc1cc(NS(=O)(=O)c2ccc(NC(=O)Nc3ccc4c(c3)OCO4)cc2)no1	17.3	.	.	0.5	.	.
C(=C1c2ccccc2-c2ccccc21)c1ccccn1	3.4	1.5	-1.3	4.8	18.8	-31.0%
Cc1cc(C)cc(OCC(O)CN2CCC(CN3C(=O)c4cccc5cccc(c45)C3=O)CC2)c1 (stereo unspecified)	-3.2	6.0	0.2	-1.1	29.7*	-33.1%
CN1\C(=C/C=C/C=C/C=[N+](C)C)C(C)(C)c2ccccc21	-1.7	-0.7	2.4	-9.4	40.8*	9.84µM*
Cc1ccc(NC(=O)NCCCN2CCCC2=O)cc1Cl	7.0	7.4	5.3	-4.6	0.0	.
SMILES	PDI turbidity	ERp5 block	SIRT5 block	FN deposit inh	MLL AF4-AF9 inh	Alpha interfer
CCN(CC)c1ccc(N=Cc2cc(Br)ccc2O)cc1	-28.4	3.4	-4.9	-7.1	46.0*	-2.2%
Cc1ccc2nc(-c3ccc(NC(=S)NC4CC(C)(C)NC(C)(C)C4)cc3)sc2c1	4.3	9.4	-14.0	-10.4	44.8*	-21.7%
CCN(c1ccc(OC)cc1)S(=O)(=O)c1ccc(-c2ccc(=O)[nH]n2)o1	8.8	3.2	-1.7	-7.9	0.5	.
COc1cccc(OCC(O)CN2CCC(CN3C(=O)c4cccc5cccc(c45)C3=O)CC2)c1 (stereo unspecified)	2.7	-2.7	-8.6	2.4	33.8*	-10.1%
COCC(=O)Nc1ccc2c(c1)C(=O)N(C)[C@H]1CC[C@H](CC(=O)NCc3ccccc3Cl)O[C@H]1CO2	.	.	.	1.8	.	.
C[C@H]1CCCCO[C@@H](CN(C)C(=O)CCC(F)(F)F)[C@@H](C)CN([C@@H](C)CO)C(=O)c2cc(NC(=O)C3CCCCC3)ccc2O1	.	-1.5	5.7	6.2	-2.2	.
COc1ccc(NC(=O)COC(=O)CCOc2ccccc2C)cc1Cl	-1.3	1.5	-0.6	5.1	-6.3	.
Cc1cccc(S(=O)(=O)N(C)C[C@H]2OCc3ccccc3-c3c(n(C)c4ccccc34)C(=O)N([C@H](C)CO)C[C@@H]2C)c1	.	2.1	3.5	-2.4	2.6	.
CC(C)OC(=O)c1cccc(C(=O)Oc2ccc(Br)cc2)n1	-1.1	.	.	.	.	.
O=C1c2c(O)ccc(O)c2C(=O)c2c(NCCNCCO)ccc(NCCNCCO)c21	-10.6	-6.4	7.0	-0.3	96.6*	0.355µM*
CCN(CC)c1ccc(CNC(=O)C/C(C)=N/NC(=O)COc2ccc(C)cc2Br)cc1	-4.8	1.9	-2.4	0.7	-1.0	.
CCC(=O)Nc1nc(C)c(-c2csc(Nc3cccc(C(=O)O)c3)n2)s1	0.7	0.6	1.7	-7.5	-1.2	.
COc1ccc(S(=O)(=O)/N=C2\C=C(Nc3ccc(O)cc3)C(=O)c3ccccc32)cc1	-1.7	3.5	-2.8	35.7*	40.6*	2.69µM*
Cc1cc(N/N=C/c2ccccc2)nc(NCc2ccccc2)n1	-4.0	3.1	-6.9	.	5.1	.
Cn1ccc2c(/C=C/c3ccc(F)cc3)cc3c(c21)C1CCC3C1 (stereo unspecified)	.	1.9	-0.5	3.5	43.7*	9.4%
CN=c1scc(-c2ccc(OC)cc2)n1/N=C(\C)c1cccnc1	8.1	?	2.3	-4.2	48.2*	11.4µM*
Cc1ccc(S(=O)(=O)NC(C)c2ccccc2)cc1[N+](=O)[O-] (stereo unspecified)	-2.8	-0.5	1.7	-3.1	4.8	.
CCOc1cc(NCCN2CCOCC2)c([N+](=O)[O-])cc1OCC	-3.6	-1.8	-0.6	0.3	-0.1	.
CN(CCc1ccccc1)C(=O)c1ccc(NC(=O)Cc2ccc(NC(=O)C3CCN(C(=O)C4CCCC4)CC3)cc2)cc1	12.4	-8.1	1.3	-2.9	33.1*	1.9%
